Experimental data from ChEMBL document CHEMBL2429772, “Selective arylsulfonamide inhibitors of ADAM-17: hit optimization and activity in ovarian cancer cell models” (J Med Chem, 2013).
pIC50: −log10 of the molar value.

Columns and labels:
[1] = molecular target: Matrix metalloproteinase-9 (Homo sapiens, UniProt P14780); assay: Inhibition of recombinant human MMP-9 using Mca-Lys-Pro-Leu-Gly-Leu-Dap(Dnp)-Ala-Arg-NH2 as substrate incubated for 4 hrs measured every 15 secs for 20 mins by fluorimetric assay
Outline: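 Pro-MMP-9 was activated with 1 mM APMA for 1 h at 37 °C and used at 1.3 nM final. Inhibitor was incubated with enzyme for 4 h at 25 °C in Tris 50 mM pH 7.5, NaCl 150 mM, CaCl2 10 mM, 0.05% Brij-35, 1% DMSO. Substrate was at 2 µM final, ex 325/em 400 nm, in duplicate. IC50 was obtained from vi/vo = 1/(1+[I]/IC50).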

[2] = molecular target: T1, Disintegrin and metalloproteinase domain-containing protein 10 (Homo sapiens, UniProt O14672); assay: Inhibition of recombinant human ADAM-10 using Mca-Lys-Pro-Leu-Gly-Leu-Dap(Dnp)-Ala-Arg-NH2 as substrate incubated for 1 hr measured every 15 secs for 20 mins by fluorimetric assay
T1 sequence (O14672 whole entry): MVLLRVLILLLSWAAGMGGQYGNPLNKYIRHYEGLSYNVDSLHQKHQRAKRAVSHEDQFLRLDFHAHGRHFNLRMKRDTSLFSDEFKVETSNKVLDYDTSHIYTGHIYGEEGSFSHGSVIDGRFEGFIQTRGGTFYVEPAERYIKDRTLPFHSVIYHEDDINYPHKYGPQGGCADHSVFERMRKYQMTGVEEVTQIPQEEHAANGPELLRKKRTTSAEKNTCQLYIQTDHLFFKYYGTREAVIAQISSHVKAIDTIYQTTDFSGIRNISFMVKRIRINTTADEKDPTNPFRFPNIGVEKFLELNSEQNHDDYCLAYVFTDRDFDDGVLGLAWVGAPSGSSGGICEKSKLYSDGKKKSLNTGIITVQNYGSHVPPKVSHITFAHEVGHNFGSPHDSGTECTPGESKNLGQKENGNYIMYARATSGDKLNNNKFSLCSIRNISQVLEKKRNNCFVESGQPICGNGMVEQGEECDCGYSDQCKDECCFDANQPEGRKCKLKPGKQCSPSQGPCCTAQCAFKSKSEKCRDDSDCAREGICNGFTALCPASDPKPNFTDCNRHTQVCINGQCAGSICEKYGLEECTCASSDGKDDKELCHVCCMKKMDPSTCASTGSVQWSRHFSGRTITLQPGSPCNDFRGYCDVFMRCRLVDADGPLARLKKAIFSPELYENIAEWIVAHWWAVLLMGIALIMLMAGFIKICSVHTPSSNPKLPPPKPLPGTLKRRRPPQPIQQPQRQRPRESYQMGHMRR
Outline: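 Enzyme at 20 nM final was preincubated with inhibitor for 1 h at 37 °C in pH 9 buffer (Tris 25 mM, ZnCl2 25 µM, 0.005% Brij-35). Substrate was at 10 µM final. Fluorescence (ex 325/em 400 nm) was followed for initial velocity, in duplicate. IC50 was calculated with vi/vo = 1/(1+[I]/IC50).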

[3] = molecular target: Matrix metalloproteinase-14 (Homo sapiens, UniProt P50281); assay: Inhibition of recombinant human MMP-14 catalytic domain using Mca-Lys-Pro-Leu-Gly-Leu-Dap(Dnp)-Ala-Arg-NH2 as substrate incubated for 4 hrs measured every 15 secs for 20 mins by fluorimetric assay
Outline: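 MMP-14 catalytic domain was used at 1.0 nM final with no activation step. It was incubated with inhibitor for 4 h at 25 °C in Tris 50 mM pH 7.5 buffer with NaCl 150 mM, CaCl2 10 mM, 0.05% Brij-35 and 1% DMSO. Substrate was at 2 µM final, ex 325/em 400 nm, duplicate wells. IC50 was fitted by vi/vo = 1/(1+[I]/IC50).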

[4] = molecular target: 72 kDa type IV collagenase (Homo sapiens, UniProt P08253); assay: Inhibition of recombinant human MMP-2 using Mca-Lys-Pro-Leu-Gly-Leu-Dap(Dnp)-Ala-Arg-NH2 as substrate incubated for 4 hrs measured every 15 secs for 20 mins by fluorimetric assay
Outline: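 Pro-MMP-2 was activated with 2 mM APMA for 1 h at 37 °C and used at 0.56 nM final. It was preincubated with inhibitor for 4 h at 25 °C in Tris 50 mM pH 7.5 buffer containing NaCl, CaCl2, Brij-35 and 1% DMSO. Substrate was at 2 µM final, ex 325/em 400 nm, run in duplicate. IC50 was taken from initial-velocity ratios, vi/vo = 1/(1+[I]/IC50).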

[5] = molecular target: T2, Interstitial collagenase (Homo sapiens, UniProt P03956); assay: Inhibition of recombinant human MMP-1 using Mca-Lys-Pro-Leu-Gly-Leu-Dap(Dnp)-Ala-Arg-NH2 as substrate incubated for 4 hrs measured every 15 secs for 20 mins by fluorimetric assay
T2 sequence (P03956 whole entry): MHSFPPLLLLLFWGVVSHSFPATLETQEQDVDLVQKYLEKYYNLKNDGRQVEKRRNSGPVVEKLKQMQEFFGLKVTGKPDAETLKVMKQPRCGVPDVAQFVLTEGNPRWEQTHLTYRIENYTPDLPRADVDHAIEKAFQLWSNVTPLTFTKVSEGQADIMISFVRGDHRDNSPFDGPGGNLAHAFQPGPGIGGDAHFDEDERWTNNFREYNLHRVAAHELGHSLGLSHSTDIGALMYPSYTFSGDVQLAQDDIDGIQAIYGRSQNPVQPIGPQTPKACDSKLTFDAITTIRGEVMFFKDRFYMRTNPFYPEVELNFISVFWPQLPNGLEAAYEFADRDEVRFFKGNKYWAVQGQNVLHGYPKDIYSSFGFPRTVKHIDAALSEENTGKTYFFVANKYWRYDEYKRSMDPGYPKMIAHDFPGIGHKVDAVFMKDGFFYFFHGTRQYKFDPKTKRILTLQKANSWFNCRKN
Outline: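 Pro-MMP-1 was activated with 2 mM APMA for 2 h at 37 °C. Enzyme (2.0 nM final) was incubated with inhibitor in Tris 50 mM pH 7.5, NaCl 150 mM, CaCl2 10 mM, 0.05% Brij-35, 1% DMSO for 4 h at 25 °C. Substrate was added at 2 µM final. Fluorescence (ex 325/em 400 nm) was read for initial rates, in duplicate. IC50 came from vi/vo = 1/(1+[I]/IC50).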

[6] = molecular target: T3, Disintegrin and metalloproteinase domain-containing protein 17 (Homo sapiens, UniProt P78536); assay: Inhibition of recombinant human ADAM-17 using Mca-Lys-Pro-Leu-Gly-Leu-Dap(Dnp)-Ala-Arg-NH2 as substrate incubated for 30 mins measured every 15 secs for 20 mins by fluorimetric assay
Outline: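 Enzyme at 5 nM final was preincubated with inhibitor for 30 min at 37 °C in Tris 25 mM pH 9, ZnCl2 25 µM, 0.005% Brij-35. Substrate was at 2 µM final. Fluorescence increase (ex 325/em 400 nm) gave initial rates, in duplicate. IC50 was derived from vi/vo = 1/(1+[I]/IC50).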

[7] = molecular target: T3, Disintegrin and metalloproteinase domain-containing protein 17; assay: Inhibition of ADAM-17 in human SKOV3 cells transfected with luciferase gene assessed as inhibition of pervanadate-induced sALCAM release incubated for 30 mins prior to pervanadate induction measured after 90 mins by ELISA; format: cell-based, SK-OV-3
[8] = tested on: A2780; assay: Cytotoxicity against human A2780 cells assessed as cell viability at 0.01 to 10 uM after 24 to 72 hrs by MTT assay; format: cell-based; details: a2780, 10 µM
[9] = Cytotoxicity against human A2774 cells assessed as cell viability at 0.01 to 10 uM after 24 to 72 hrs by MTT assay; format: cell-based; details: a2774, 10 µM
[10] = tested on: SK-OV-3; assay: Cytotoxicity against human SKOV3 cells transfected with luciferase gene assessed as cell viability at 0.01 to 10 uM after 24 to 72 hrs by MTT assay; format: cell-based; details: sk-ov-3, 10 µM
[11] = molecular target: T3, Disintegrin and metalloproteinase domain-containing protein 17; assay: Inhibition of ADAM-17 in human A2780 cells assessed as inhibition of EGF-induced sALCAM release incubated for 30 mins prior to EGF induction measured after 18 hrs by ELISA; format: cell-based
[12] = molecular target: T3, Disintegrin and metalloproteinase domain-containing protein 17; assay: Inhibition of ADAM-17 in human A2780 cells assessed as inhibition of pervanadate-induced sALCAM release incubated for 30 mins prior to pervanadate induction measured after 90 mins by ELISA; format: cell-based
[13] = molecular target: T3, Disintegrin and metalloproteinase domain-containing protein 17; assay: Inhibition of ADAM-17 in human SKOV3 cells transfected with luciferase gene assessed as inhibition of EGF-induced sALCAM release incubated for 30 mins prior to EGF induction measured after 18 hrs by ELISA; format: cell-based, SK-OV-3
[14] = molecular target: T3, Disintegrin and metalloproteinase domain-containing protein 17; assay: Inhibition of ADAM-17 in human A2774 cells assessed as inhibition of EGF-induced sALCAM release incubated for 30 mins prior to EGF induction measured after 18 hrs by ELISA; format: cell-based
[15] = molecular target: T3, Disintegrin and metalloproteinase domain-containing protein 17; assay: Inhibition of ADAM-17 in human A2774 cells assessed as inhibition of pervanadate-induced sALCAM release incubated for 30 mins prior to pervanadate induction measured after 90 mins by ELISA; format: cell-based

T3 sequence (P78536 whole entry, the tested form may be a part): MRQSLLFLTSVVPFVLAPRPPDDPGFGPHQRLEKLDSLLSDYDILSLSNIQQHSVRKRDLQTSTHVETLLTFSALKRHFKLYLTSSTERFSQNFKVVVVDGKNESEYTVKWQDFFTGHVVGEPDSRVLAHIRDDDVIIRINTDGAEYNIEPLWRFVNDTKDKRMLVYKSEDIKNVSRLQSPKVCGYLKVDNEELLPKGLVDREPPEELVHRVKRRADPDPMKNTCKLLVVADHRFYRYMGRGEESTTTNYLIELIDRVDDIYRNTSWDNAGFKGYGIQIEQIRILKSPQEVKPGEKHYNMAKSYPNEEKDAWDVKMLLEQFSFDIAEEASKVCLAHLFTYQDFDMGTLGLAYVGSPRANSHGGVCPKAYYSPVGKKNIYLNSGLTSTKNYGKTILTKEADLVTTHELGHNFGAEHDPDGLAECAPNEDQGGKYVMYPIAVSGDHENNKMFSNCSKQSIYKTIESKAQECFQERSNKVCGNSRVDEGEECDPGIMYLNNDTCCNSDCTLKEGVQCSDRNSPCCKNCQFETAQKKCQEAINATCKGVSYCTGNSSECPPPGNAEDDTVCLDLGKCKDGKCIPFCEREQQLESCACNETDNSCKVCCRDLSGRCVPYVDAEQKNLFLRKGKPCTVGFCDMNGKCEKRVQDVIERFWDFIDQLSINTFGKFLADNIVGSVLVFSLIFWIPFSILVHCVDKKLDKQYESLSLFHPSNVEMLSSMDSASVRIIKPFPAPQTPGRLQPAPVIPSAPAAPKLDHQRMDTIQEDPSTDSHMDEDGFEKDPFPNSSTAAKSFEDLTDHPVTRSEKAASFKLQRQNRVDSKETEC
Chain of 72 kDa type IV collagenase (P08253 whole entry): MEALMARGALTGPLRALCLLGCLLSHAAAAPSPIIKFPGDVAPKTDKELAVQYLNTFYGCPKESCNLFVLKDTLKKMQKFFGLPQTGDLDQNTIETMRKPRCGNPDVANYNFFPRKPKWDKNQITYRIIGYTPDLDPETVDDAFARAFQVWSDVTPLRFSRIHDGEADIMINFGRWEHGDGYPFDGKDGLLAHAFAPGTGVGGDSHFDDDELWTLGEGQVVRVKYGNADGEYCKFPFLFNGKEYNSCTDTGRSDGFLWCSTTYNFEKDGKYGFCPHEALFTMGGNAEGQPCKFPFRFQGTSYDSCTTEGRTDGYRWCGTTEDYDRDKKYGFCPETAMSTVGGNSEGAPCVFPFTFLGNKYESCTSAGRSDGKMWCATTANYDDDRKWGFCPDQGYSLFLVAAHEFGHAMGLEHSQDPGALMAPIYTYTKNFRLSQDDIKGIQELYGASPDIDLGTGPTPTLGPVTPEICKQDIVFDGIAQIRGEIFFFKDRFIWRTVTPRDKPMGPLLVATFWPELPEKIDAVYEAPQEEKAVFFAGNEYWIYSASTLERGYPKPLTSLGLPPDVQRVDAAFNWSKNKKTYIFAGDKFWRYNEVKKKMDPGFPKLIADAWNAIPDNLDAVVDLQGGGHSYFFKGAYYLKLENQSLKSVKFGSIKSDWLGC
Chain of Matrix metalloproteinase-9 (P14780 whole entry): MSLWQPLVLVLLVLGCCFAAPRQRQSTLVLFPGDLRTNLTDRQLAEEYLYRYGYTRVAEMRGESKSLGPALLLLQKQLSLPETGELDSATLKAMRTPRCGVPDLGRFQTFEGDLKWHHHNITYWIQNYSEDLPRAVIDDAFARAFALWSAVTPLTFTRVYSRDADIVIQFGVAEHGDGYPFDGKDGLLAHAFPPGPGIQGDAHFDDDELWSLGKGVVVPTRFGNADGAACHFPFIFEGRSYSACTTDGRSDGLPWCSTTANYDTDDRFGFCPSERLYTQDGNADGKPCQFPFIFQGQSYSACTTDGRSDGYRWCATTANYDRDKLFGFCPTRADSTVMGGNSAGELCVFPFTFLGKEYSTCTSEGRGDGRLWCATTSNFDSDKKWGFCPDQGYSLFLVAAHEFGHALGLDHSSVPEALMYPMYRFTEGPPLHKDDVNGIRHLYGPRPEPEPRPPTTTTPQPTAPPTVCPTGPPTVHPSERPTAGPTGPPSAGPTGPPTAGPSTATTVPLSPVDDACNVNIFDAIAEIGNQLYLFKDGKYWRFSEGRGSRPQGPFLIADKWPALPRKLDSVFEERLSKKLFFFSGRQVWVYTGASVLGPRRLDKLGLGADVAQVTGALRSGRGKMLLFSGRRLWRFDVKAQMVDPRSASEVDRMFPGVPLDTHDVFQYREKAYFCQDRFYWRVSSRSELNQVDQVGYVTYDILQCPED

For `O=C(NCCC[C@@H](NS(=O)(=O)c1ccc(OCc2cc(Br)cc(Br)c2)cc1)C(=O)NO)OCc1ccccc1`, the pIC50 [1] was 5.36, the pIC50 [2] was 6.52 and the pIC50 [3] was 4.17. The pIC50 [4] was 5.84, the pIC50 [5] was 3.43 and the pIC50 [6] was 7.96. The pIC50 [7] was 6.46, the Activity [8] was “Non-toxic” and the Activity [9] was “Non-toxic”. For the same compound, the Activity [10] was “Non-toxic”, the pIC50 [11] was 5.00 and the pIC50 [12] was 6.46. For the same compound, the pIC50 [13] was 5.25, the pIC50 [14] was 5.12 and the pIC50 [15] was 6.56.

For `O=C(NCC[C@@H](NS(=O)(=O)c1ccc(OCc2cc(Br)cc(Br)c2)cc1)C(=O)NO)OCc1ccccc1`, the pIC50 [1] was 4.96, the pIC50 [2] was 5.09 and the pIC50 [3] was 3.98. For the same compound, the pIC50 [4] was 5.39, the pIC50 [5] was 3.40 and the pIC50 [6] was 7.37. The pIC50 [7] was 5.68, the Activity [8] was “Non-toxic” and the Activity [9] was “Non-toxic”. For the same compound, the Activity [10] was “Non-toxic”, the pIC50 [11] was less than 5.00 and the pIC50 [12] was 6.08. The pIC50 [13] was 5.02, the pIC50 [14] was less than 5.00 and the pIC50 [15] was 5.86.
